Consider five compounds from ChEMBL document CHEMBL4627320, “Discovery of CRBN E3 Ligase Modulator CC-92480 for the Treatment of Relapsed and Refractory Multiple Myeloma” (J Med Chem, 2020).

In brackets after ≈: the same amount, converted by molar mass. Activity calls are given as the source filed them. The calls are words filed in the database; no cut-off is given here.

The target of series [1] is Protein cereblon/DNA damage-binding protein 1 (Homo sapiens, UniProt Q96SW2). In words: Displacement of Cy5-conjugated CELMoD from N-terminal 6-His tagged CRBN (1 to 442 residues) (unknown origin)/DDB1 (1 to 1140 residues) (unknown origin) incubated for 10 mins by FRET assay. The class given is protein assay.
A short description of series [2]: Drug metabolism in assay cell medium assessed as compound racemization measured within 24 hrs. The class given is physicochemical. In outline:
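Compound held in the same cell medium used for the H929 R10-1 antiproliferation assay; enantiomer levels followed by chiral monitoring over 24 h.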

A short description of series [3]: Cmax in Sprague-Dawley rat at 10 mg/kg, po. The class given is ADME, organism-based. Set-up: dose 10 mg/kg, route oral. As to conditions: in vivo. The essentials: (§1)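 Sprague-Dawley rats given 10 mg/kg orally as a suspension in 0.5% CMC / 0.25% Tween-80 / water; plasma exposure followed.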
Series [4] is described as follows: AUC (0 to infinity) in Sprague-Dawley rat at 10 mg/kg, po. The class given is ADME, organism-based. Further details: dose 10 mg/kg, route oral, time infinity. As to conditions: in vivo. In outline: as §1
The nature of series [5]: Cmax in monkey at 3 mg/kg, po. The class given is ADME, organism-based, Macaca mulatta. Set-up: dose 3 mg/kg, route oral. The conditions noted are these: rhesus monkey, in vivo.
Series [6] can be described thus: AUC (0 to infinity) in monkey at 3 mg/kg, po. Further details: dose 3 mg/kg, route oral, time infinity. As to conditions: rhesus monkey, in vivo. The class given is ADME, organism-based, Macaca mulatta.
Series [7] in a line: Drug metabolism in monkey assessed as compound racemization at 3 mg/kg, po relative to compound AUC. The conditions noted are these: rhesus monkey, in vivo. The class given is ADME, organism-based, Macaca mulatta.
The species named for series [8] is Homo sapiens. The series is described as follows: (§2) Antiproliferative activity against lenalidomide-resistant human H929-R10-1 cells incubated for 5 days by CellTiter-Glo assay. The class given is functional. The essentials: (§3)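 H929 R10-1 cells kept in log phase at 37°C, 5% CO₂, and plated at 5000 cells/well. Compounds were added as 10-point duplicate curves starting at 10µM with 1:3 dilutions, in 0.1% DMSO, final volume 40µl. Plates were incubated for 5 days. Viability was read by CellTiter-Glo luminescence after 1 h at room temperature in the dark. IC50 is the mean of ≥3 separate determinations.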

Series [9] is filed under the species Homo sapiens. The series is described as follows: Induction of apoptosis in lenalidomide-resistant human H929-R10-1 cells assessed as p27 stabilization at 1 to 100 nM after 72 hrs by Western blot analysis. The class given is functional. The essentials: (§4)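 H929 R10-1 cells treated with DMSO or compound (1–100 nM) for 72 h, washed in PBS, lysed in NP-40/Tris pH 8 buffer with protease and phosphatase inhibitors; clarified lysates immunoblotted for p27, cleaved caspase-1, -3, -7 and cleaved PARP, with β-tubulin, using fluorescent secondary antibodies.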

For series [10], the species on record is Homo sapiens. The series is described as follows: Induction of apoptosis in lenalidomide-resistant human H929-R10-1 cells assessed as increase in cleaved caspase1 level at 1 to 100 nM after 72 hrs by Western blot analysis. The class given is functional. In outline: as §4
The species entered for series [11] is Homo sapiens. The series is described as follows: Induction of apoptosis in lenalidomide-resistant human H929-R10-1 cells assessed as increase in cleaved caspase7 level at 1 to 100 nM after 72 hrs by Western blot analysis. The class given is functional. In outline: as §4
For series [12], the species on record is Homo sapiens. The series is described as follows: Induction of apoptosis in lenalidomide-resistant human H929-R10-1 cells assessed as increase in cleaved caspase3 level at 1 to 100 nM after 72 hrs by Western blot analysis. The class given is functional. The essentials: as §4
The species entered for series [13] is Homo sapiens. The series is described as follows: Induction of apoptosis in lenalidomide-resistant human H929-R10-1 cells assessed as increase in cleaved PARP level after 72 hrs by Western blot analysis. The class given is functional. The essentials:
as §4

Series [14] is filed under the species Homo sapiens. The series is described as follows: Induction of apoptosis in lenalidomide-resistant human H929-R10-1 cells assessed as caspase3 induction at 1 uM measured over 150 hrs by live cell imaging analysis. The class given is functional. In outline: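 Lenalidomide-refractory H929 R10-1 cells were treated at concentrations from 1 nM to 1 μM. Caspase-3 induction was quantified by live-cell imaging over 150 h.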

Series [15] concerns PBMC. The series is described as follows: Cytotoxicity against PBMC (unknown origin). The class given is cell-based.
The nature of series [16]: as §2. The class given is functional. As to conditions: 120 h. The essentials: as §3
The target in series [17] is Protein cereblon/Zinc finger protein Aiolos (Homo sapiens, UniProt Q96SW2+Q9UKT9). The series is described as follows: Induction of CRBN-mediated pLOC-ePL-tagged aiolos (unknown origin) degradation in human DF15 cells assessed as minimum protein remaining incubated for 4 hrs by luminescence based beta-galactosidase enzyme fragmentation complementation assay. The class given is cell-based.

The target in series [18] is Protein cereblon/Eukaryotic peptide chain release factor GTP-binding subunit ERF3A (Homo sapiens, UniProt P15170+Q96SW2). The series is described as follows: Induction of CRBN-mediated pLOC-ePL-tagged GSPT1 (unknown origin) degradation in human DF15 cells assessed as minimum protein remaining incubated for 4 hrs by luminescence based beta-galactosidase enzyme fragmentation complementation assay. The class given is cell-based.

In series [19] the target is Adrenergic receptor alpha-1 (Homo sapiens) (UniProt P35348+P25100+P35368). The series is described as follows: Inhibition of adrenergic receptor alpha1 (unknown origin) at 10 uM relative to control. The class given is protein assay.
Series [20] addresses T1, D(2) dopamine receptor (Homo sapiens, UniProt P14416). In words: Inhibition of D2S (unknown origin) at 10 uM relative to control.
Series [21] addresses T1, D(2) dopamine receptor. The series is described as follows: Agonist activity at D2S (unknown origin).
Series [22] deals with D(2) dopamine receptor (Rattus norvegicus) (UniProt P61169). The series is described as follows: In vivo agonist activity at D2S in rat assessed as suppression of gut motility administered daily for 7 days. The class given is functional, organism-based.
The species entered for series [23] is Homo sapiens. In words: Induction of apoptosis in lenalidomide-resistant human H929-R10-1 cells assessed as caspase3 induction at 1 nM measured over 150 hrs by live cell imaging analysis. The class given is functional. The essentials: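 Lenalidomide-refractory H929 R10-1 cells treated at 1 nM to 1 μM; caspase-3 induction quantified by live cell imaging over 150 h.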

A short description of series [24]: Efflux ratio of permeability across apical to basolateral side in human Caco2 cells. The class given is ADME, cell-based. The conditions noted are these: Caco-2.
Series [25] in a line: Solubility of the compound at pH 5. The conditions noted are these: buffer. The class given is physicochemical.
Series [26] in a line: Metabolic stability in rat liver S9 fraction assessed as parent compound remaining after 60 mins. The class given is ADME, subcellular. The conditions noted are these: read-out: Stability. In outline:
(§5)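 Compound incubated with human or rat liver S9 fraction; percent parent remaining at 60 min.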

A short description of series [27]: Metabolic stability in human liver S9 fraction assessed as parent compound remaining after 60 mins. The class given is ADME, subcellular. As to conditions: read-out: Stability. In outline:
as §5

Series [28] in a line: Clearance in Sprague-Dawley rat at 2 mg/kg, iv. The class given is ADME, organism-based. The conditions noted are these: in vivo.
Series [29] is described as follows: Tmax in Sprague-Dawley rat at 10 mg/kg, po. The class given is ADME, organism-based. As to conditions: in vivo. In outline:
as §1

A short description of series [30]: Oral bioavailability in Sprague-Dawley rat at 10 mg/kg. The class given is ADME, organism-based. As to conditions: in vivo. The essentials: as §1
Series [31] in a line: Antitumor activity against human NCI-H929-1051 cells xenografted in CB17 SCID mouse assessed as reduction in tumor volume at 1 mg/kg, po qd for 21 days measured post last dose by caliper method relative to control. Further details: scale not given: the % may be the effect or the level left. The class given is functional. The essentials: (§6)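 Female CB17 SCID mice, 6-8 weeks old, were inoculated subcutaneously with 10×10⁶ NCI-H929-1051 cells, which had been expanded in 10 μM lenalidomide. At about 150 mm³ the mice were randomized (n=8-10/group) and dosed orally once daily for 21 days, with a vehicle control group. Tumors were measured by caliper twice weekly and volume was taken as width²×length/2. Final volumes were taken after the last dose. Data are mean ± SEM.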

Series [32] in a line: Antitumor activity against human NCI-H929-1051 cells xenografted in CB17 SCID mouse assessed as reduction in tumor volume at 3 mg/kg, po qd for 21 days measured post last dose by caliper method relative to control. The class given is functional. Further details: scale not given: the % may be the effect or the level left. The essentials: as §6
Series [33] in a line: Antitumor activity against human NCI-H929-1051 cells xenografted in CB17 SCID mouse assessed as reduction in tumor volume at 10 mg/kg, po qd for 21 days measured post last dose by caliper method relative to control. The class given is functional. Further details: scale not given: the % may be the effect or the level left. In outline:
as §6

In [1], `N#Cc1ccc(N2CCN(Cc3ccc(COc4cccc5c4CN([C@@H]4CCC(=O)NC4=O)C5=O)cc3)CC2)c(F)c1` had an IC50 of 4510 nM. Moreover, the Drug metabolism result is reported as “Metabolite_Detected” in series [2] and below 9% in series [7]. Moreover, the values for the Cmax in series [3] and in [5] were 60 nM and 16 nM, respectively. Further, the AUC(0-inf) in series [4] stood at 0.5 µM·h; in [6] it was 0.1 µM·h.

As for `Nc1cccc2c1C(=O)N(C1CCC(=O)NC1=O)C2=O` (stereo unspecified), the result in [8], in [9], in series [10], in series [11], in series [12] and in [13] was inactive. In series [14], the result was Active.

Take `O=C1CCC(N2Cc3c(OCc4ccc(CN5CCN(c6ccc(F)cc6F)CC5)cc4)cccc3C2=O)C(=O)N1` (racemic): in series [15], the Activity entry is on record as “Non-Toxic”. The 50% inhibitory concentration (IC50) in series [16] was 1.7 nM; in series [1], 55.1 to 502 nM. In addition, the EC50 in [17] is 0.1 nM; in series [18], above 10000 nM; in [21], 16 nM. Also, the inhibition in series [19] was 102%; in series [20], 99.1%. Besides, the result in [22] was Active.

With `N#Cc1ccc(N2CCN(Cc3ccc(COc4cccc5c4CN([C@H]4CCC(=O)NC4=O)C5=O)cc3)CC2)c(F)c1` [MEZIGDOMIDE], the IC50 in [1] came to 30 nM. Further, in [2], the Drug metabolism entry is on record as “Metabolite_Detected”. In addition, the result in [9], in series [10], in series [11], in series [12], in series [13] and in [23] was Active. For the same compound, in [24], the efflux ratio turned out to be 1. Besides, the concentration in solution in [25] (solubility) was 90 µg/mL (≈ 159 µM). The remaining at 1 h worked out at 100% in series [26] and 99% in series [27]. This compound gave a clearance in series [28] of 6.8 mL/min/kg. Moreover, the Cmax stood at 3200 nM in series [3] and 220 nM in series [5]. Also, the Tmax in series [29] was determined as 48 min. The AUC(0-inf) amounted to 16.4 µM·h in [4] and 1.1 µM·h in series [6]. The same compound yielded a bioavailability in [30] of 38%. Moreover, the values for the Activity in [31], in [32] and in series [33] were 75.3%, 83.8% and 85.7%, respectively.

`N#Cc1ccc(N2CCN(Cc3ccc(COc4cccc5c4CN(C4CCC(=O)NC4=O)C5=O)cc3)CC2)c(F)c1` (stereo unspecified) had an IC50 in series [16] of 1.7 nM. Moreover, the half-maximal effective concentration (EC50) in [17] was 0.1 nM; in series [21] it was above 10000 nM. Also, the inhibition in [19] turned out to be 67%; in series [20], 54.5%. Also, in [22], the result was inactive.
